Source: PubChem BioAssay (The Scripps Research Institute Molecular Screening Center)
An excerpt weighted towards active compounds, which were near 2.6% of everything screened.
PRMT1 inh: inhibitors of human PRMT1. hit rate 1.3% among 370,000. inhibition, % at 2.79 µM. AID 652257. recombinant PRMT1, activity-based probe fluorescence polarization. Q99873;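 active means inhibition above about 21% made by adding two undisclosed values, limit read from the data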
TCR CD3 inh: inhibitors of human TCR-CD3 interaction | hit rate 0.37% among 360,000 | TAMRA-labeled TCR probe fluorescence, biochemical | inhibition, % at 9.4 µM; in the data active means inhibition above about 19%;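 further: recombinant mutant TCR 2C K166C tagged with TAMRA read by polarization; 0% = receptor in buffer alone and 100% = receptor with positive control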
mABHD4 FP: ABHD4 (mouse) inhibition, primary FP screen. purified mABHD4, FP-Rh probe fluorescence polarization. hit rate 0.54% among 370,000. inhibition, % at 8.92 µM. Q8VD66;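 active means inhibition exceeding the mean over every tested compound plus 3 SD, cut at about 30% in these data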;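 further: 0% = plate median of compound wells and 100% = S159A mutant with DMSO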
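Doses – 8.92 µM, single dose · Material – wild-type mouse ABHD4 protein · Replication – single well per compound (singlicate) · Measure – percent inhibition of probe binding, normalized to plate controls · Schedule – 45 min compound pre-incubation plus 60 min probe step, 25 °C · Detection – fluorescence polarization with parallel and perpendicular emission, 525/598 nm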
SIAE primary: human SIAE inhibition, primary screen | Q9HAT2 | SIAE FP-Rh probe binding, fluorescence polarization | inhibition, % at 9.66 µM | hit rate 0.69% among 370,000;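 active means inhibition above a cutoff: mean of compounds within the control limits plus 3 SD of those, cut at about 17% in these data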;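 further: 0% = plate median of compound wells and 100% = probe without SIAE protein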
HTRA1 inh: HTRA1 (human) protease inhibition; hit rate 0.5% among 340,000; Q92743; inhibition, % at 5.96 µM; recombinant HTRA1, FP-rhodamine activity-based probe, fluorescence polarization; AID 504803; in the data active means inhibition above about 36%;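 further: 0% = enzyme with DMSO and 100% = wells lacking enzyme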
Target sequence (Q92743 whole entry, looked up): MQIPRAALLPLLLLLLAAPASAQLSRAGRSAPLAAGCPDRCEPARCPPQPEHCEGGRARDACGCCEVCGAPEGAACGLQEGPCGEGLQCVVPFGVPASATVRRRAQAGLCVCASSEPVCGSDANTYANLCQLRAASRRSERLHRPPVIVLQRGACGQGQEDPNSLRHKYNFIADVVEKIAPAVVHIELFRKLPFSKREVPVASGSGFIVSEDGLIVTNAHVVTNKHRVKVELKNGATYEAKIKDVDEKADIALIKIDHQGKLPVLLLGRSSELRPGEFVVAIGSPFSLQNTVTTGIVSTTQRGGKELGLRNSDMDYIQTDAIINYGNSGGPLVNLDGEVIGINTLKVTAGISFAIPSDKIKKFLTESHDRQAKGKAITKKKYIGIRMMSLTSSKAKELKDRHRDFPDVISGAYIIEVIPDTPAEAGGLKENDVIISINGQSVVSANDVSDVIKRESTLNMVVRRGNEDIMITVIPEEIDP
SIAE inh conf: confirmation of human SIAE inhibitors; SIAE FP-Rh activity-based probe, fluorescence polarization; inhibition, % at 9.66 µM; AID 1117263; shares compounds with SIAE primary; hit rate 13% among 2,300;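 active means mean inhibition of the replicates above the hit cutoff set in the primary screen, cut at about 17% in these data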;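 further: 0% = SIAE with DMSO and probe and 100% = probe without SIAE; inhibitors lower polarization as more probe stays unbound to SIAE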
* hit, by the source's call; · = no result given; + = active, no number.

SMILES | PRMT1 inh | TCR CD3 inh | mABHD4 FP | SIAE primary | HTRA1 inh | SIAE inh conf
CCc1nc2ccc(C(=O)Nc3ccc(OC)c(OC)c3)cn2c1N(C)Cc1cccs1 | -1 | 1 | 6 | 5 | · | ·
Cc1cccc(C)c1NC(=S)N(CCN1CCCCCC1)Cc1ccco1 | 0 | 2 | 1 | 18* | 0 | 5
O=C(CCCOc1ccc(Cl)cc1Cl)Nc1ccc(O)cc1C(=O)O | 5 | -12 | 5 | 17* | -1 | -8
O=C(CNc1ccc(F)cc1)c1ccccc1 | 0 | 9 | 2 | 5 | -1 | ·
CC1CCCN(CCOc2cccc(Oc3ccccc3)c2)C1 (stereo unspecified) | -5 | -1 | 9 | -3 | 4 | ·
NC(=O)c1ncn([C@@H]2O[C@H](C(=O)N[C@H](Cc3c[nH]c4ccccc34)C(=O)N3CCN(C(=O)N4CCCCC4)CC3)[C@@H](O)[C@H]2O)n1 | -1 | 3 | -3 | 17* | · | 8
COc1ccccc1/C=N\NC(=O)c1c(C)nc2ccc(Cl)cn12 | -1 | -5 | 23 | -2 | -3 | ·
COc1ccc(C2Nc3cccc4cccc(c34)N2)cc1 | 2 | -1 | 2 | 25* | 4 | 11
O=C(NCc1cccnc1)c1cccc(S(=O)(=O)Nc2ccc(F)cc2)c1 | 2 | 6 | -3 | 1 | -4 | ·
Cc1ccccc1C(=O)Nc1nnc(-c2cccnc2)o1 | -2 | -4 | -2 | 18* | 0 | -5
Cc1ccc(S(=O)(=O)NC(=O)C2(C)CCN2C(=O)CC2CCCCC2)nc1 (stereo unspecified) | -5 | -4 | -4 | -2 | · | ·
COc1ccc(OC)c(/C=C2\S/C(=N/NC(=O)c3ccc4ccccc4c3)NC2=O)c1 | -1 | 1 | 9 | 19* | 7 | 9
Cc1ccc(CNC(=O)[C@H]2O[C@@H](n3cnc4c(N)ncnc43)[C@H](O)[C@@H]2O)o1 | 2 | 6 | -4 | 17* | · | 20*
CCC(=O)c1c(CC)c2n3c1CC[C@H]3CCC2 | 1 | -5 | 3 | 17* | 11 | 4
CCOc1ccc(C2C(C(=O)OC)=CN(C(C)c3ccccc3)C=C2C(=O)OC)cc1 (stereo unspecified) | -2 | 7 | -8 | 18* | -27 | 1
CCNC(=O)NC(=O)C(C)Sc1nnc(COc2ccccc2Cl)o1 (stereo unspecified) | -1 | 4 | 2 | 29* | -2 | 1
CCN(CC)c1ccc(NC(=O)c2cc3c(OC)cccc3[nH]2)cc1 | 4 | -2 | 10 | 25* | 22 | 12
Cc1nc(Cl)c(N=Cc2cccc([N+](=O)[O-])c2)c(Cl)n1 | -7 | 3 | 6 | 18* | 2 | 0
CC1=C([N+](=O)[O-])C(c2ccccc2)C2=C(N1)c1ccccc1C2=O (stereo unspecified) | 9 | -4 | 19 | 9 | 21 | ·
CCC(CO)Nc1ccc(-c2n[nH]c(=O)c3ccccc23)cc1[N+](=O)[O-] (stereo unspecified) | 2 | 1 | 5 | -5 | 0 | ·
Cc1ccc(OCc2nnc(N)s2)cc1C | -4 | 4 | 1 | 1 | · | ·
Nc1c(N(Cc2ccccc2)C(=O)COc2ccc([N+](=O)[O-])cc2)c(=O)[nH]c(=O)n1Cc1ccccc1 | 1 | 0 | 0 | -22 | -15 | ·
CC(=O)Nc1ccc(S(=O)(=O)NC2CC(=O)N(c3ccc4c(c3)OCCO4)C2)cc1 (stereo unspecified) | -2 | 0 | 2 | 2 | 1 | ·
O=C(N/N=C\c1ccccc1OCc1ccccc1)c1ccco1 | 2 | -8 | -15 | -10 | -18 | ·
O=C(OCC(=O)c1cccs1)c1ccccc1 | -1 | 2 | -5 | 2 | -3 | ·
SMILES | PRMT1 inh | TCR CD3 inh | mABHD4 FP | SIAE primary | HTRA1 inh | SIAE inh conf
COc1ccc(CCC(=O)N2CCCC(Nc3ccc(C)c(C)c3)C2)cc1OC (stereo unspecified) | -3 | -2 | 1 | 17* | -5 | 5
COc1cc(OC)c(OC)cc1/C=N/NC(=O)C[n+]1ccccc1 | -1 | 7 | 4 | 49* | -1 | -2
COc1cc(NC(=O)[C@H]2O[C@@H](n3ccc(N)nc3=O)[C@H](O)[C@@H]2O)cc(OC)c1OC | 4 | 1 | -1 | 26* | · | 20*
COC(=O)CSc1nnc(NC(=O)c2ccc3c(c2)OCO3)s1 | -1 | 18 | 0 | 19* | 7 | -2
O=C(CCS(=O)(=O)c1cccs1)Nc1ccc(C(=O)NCc2ccccc2)cc1 | 2 | -4 | -1 | -3 | -10 | ·
O=C(O)c1ccc(NS(=O)(=O)c2cccc(C(=O)Nc3ccc(Br)cc3)c2)cc1 | 1 | 1 | -19 | -8 | -1 | ·
NC(=O)c1cc(S(=O)(=O)N2CCCC2)ccc1OCCOc1ccccc1F | 1 | 2 | 8 | 21* | -3 | 1
O=C(COC(=O)c1ccc2ncsc2c1)NCc1cccc(Cl)c1 | 5 | -7 | -10 | -5 | -20 | ·
Cn1cc([N+](=O)[O-])c(C(=O)N/N=C/c2ccncc2)n1 | -4 | 2 | 2 | 17* | -5 | 3
COc1ccc(-n2c(COc3cccc(C)c3)n[nH]c2=S)cc1 | 3 | -2 | -3 | 19* | -2 | -1
CCOc1ccc(OCCOC(=O)CN(C)S(=O)(=O)c2ccc(NC(C)=O)cc2)cc1 | -4 | 1 | 2 | 20* | -5 | -5
COc1ccc(C)cc1NC(=O)CSc1nc2ccccc2nc1N1CC(C)OC(C)C1 (stereo unspecified) | 1 | 0 | 0 | -6 | -13 | ·
COc1ccc(-n2c(=O)c3c4c(sc3n(CC(=O)Nc3cc(C)[nH]n3)c2=O)CCC4)c(OC)c1 | -1 | -3 | 0 | 5 | -11 | ·
O=[N+]([O-])c1cc(C(F)(F)F)cc([N+](=O)[O-])c1Sc1n[nH]c(C(F)(F)F)n1 | 20 | -6 | -14 | 1 | -1 | ·
Nc1ncnc2c1ncn2[C@@H]1O[C@H](C(=O)N[C@@H](CO)c2ccccc2)[C@@H](O)[C@H]1O | -3 | 8 | -2 | 17* | · | 19*
Nc1ccc2nc(-c3ccccn3)[nH]c2c1 | -1 | 1 | 11 | 51* | 27 | 9
CC1(NC(=O)Cc2csc(-c3ccc(Cl)cc3)n2)CCS(=O)(=O)C1 (stereo unspecified) | -2 | -6 | -7 | -3 | -7 | ·
O=C(CCc1c[nH]c2ccccc12)Nc1ccc(Nc2ccncc2)cc1 | 1 | -4 | 10 | 26* | · | 21*
Cc1cc(N=O)c(C)cc1O | 6 | -4 | 2 | -8 | · | ·
C(=C\c1ccccc1)/CSc1nnc(Cc2cccs2)n1-c1ccccc1 | 1 | · | 1 | 1 | · | ·
Cc1ccc(S(=O)(=O)n2nc(OC(=O)C3CCCCC3)cc2N)cc1 | 5 | 1 | 1 | 36* | 4 | 38*
C=CCC1(C(=O)NCCO)CCN(C(=O)OC(C)(C)C)CC1 | -2 | 5 | 8 | -10 | 9 | ·
Nc1[nH]c2cc(Cl)ccc2c1C(=O)NCCc1ccc(Cl)cc1 | 2 | · | 19 | 19* | · | 19*
Cc1ccc2nc(N3C(=O)C(O)=C(C(=O)c4ccc(C)o4)C3c3ccco3)sc2c1 (stereo unspecified) | 15 | 0 | 15 | 2 | 3 | ·
CCN(CC)CCCNC(=O)CC1Oc2ccccc2NC1=O (stereo unspecified) | 4 | · | 3 | -3 | · | ·
CCCNC(=O)C(Cc1ccc(F)cc1)NC(=O)c1ccc(C#N)cc1 (stereo unspecified) | -3 | 4 | 6 | 20* | 0 | -4
